ChEMBL document CHEMBL1821664, “Sulfonamides as a new scaffold for hypoxia inducible factor pathway inhibitors” (Bioorg Med Chem Lett, 2011)
Activity calls are given as the source filed them. The rule behind the calls is not given here.

Columns and labels:
[1] = molecular target: T1, Hypoxia inducible factors; HIF-1-alpha, HIF-2-alpha (Homo sapiens, UniProt Q16665+Q99814); assay: Inhibition of hypoxia-induced HIF1 activation in human LN229 cells expressing HRE-AP reporter gene assessed as HRE remaining activity at 10 uM preincubated for 1 hr under normoxia condition followed by 24 hrs incubation under hypoxia condition by alkaline phosphatase reporter assay relative to control; type: cell-based
Outline: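 LN229-HRE-AP cells pre-treated 1 h with compound or vehicle (1% DMSO), then 24 h in 1% O2 hypoxia incubator; cells lysed and alkaline phosphatase activity measured. Hits were compounds reducing hypoxic AP induction >50%; single assay.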

[2] = molecular target: T1, Hypoxia inducible factors; HIF-1-alpha, HIF-2-alpha; assay: Inhibition of hypoxia-induced HIF1 activation in human LN229 cells expressing HRE-AP reporter gene at 5 uM preincubated for 1 hr under normoxia condition followed by 24 hrs incubation under hypoxia condition by HRE-luciferase reporter assay relative to control; values are per cent of control
[3] = molecular target: T1, Hypoxia inducible factors; HIF-1-alpha, HIF-2-alpha; assay: Inhibition of hypoxia-induced HIF1 activation in human LN229 cells expressing HRE-AP reporter gene at 10 uM preincubated for 1 hr under normoxia condition followed by 24 hrs incubation under hypoxia condition by HRE-luciferase reporter assay relative to control; values are per cent of control
[4] = molecular target: T1, Hypoxia inducible factors; HIF-1-alpha, HIF-2-alpha; assay: Inhibition of hypoxia-induced HIF1 activation in human LN229 cells expressing HRE-AP reporter gene at 2.5 uM preincubated for 1 hr under normoxia condition followed by 24 hrs incubation under hypoxia condition by HRE-luciferase reporter assay relative to control; values are per cent of control
[5] = molecular target: T1, Hypoxia inducible factors; HIF-1-alpha, HIF-2-alpha; assay: Inhibition of hypoxia-induced HIF1 activation in human LN229 cells expressing HRE-AP reporter gene preincubated for 1 hr under normoxia condition followed by 24 hrs incubation under hypoxia condition by HRE-luciferase reporter assay; type: cell-based
Outline: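 HRE-luciferase dose-response: cells pre-treated 1 h, then 24 h hypoxia; luciferase measured in cell extracts; each compound run 5–21 times on separate days, in triplicate. IC50 obtained from a four-parameter logistic fit using a nonlinear mixed-effects model.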

[6] = molecular target: T1, Hypoxia inducible factors; HIF-1-alpha, HIF-2-alpha; assay: Inhibition of hypoxia-induced HIF1 activation in human LN229 cells expressing VEGF reporter gene assessed as VEGF expression at 10 uM preincubated for 1 hr under normoxia condition followed by 24 hrs incubation under hypoxia condition by luciferase reporter assay; type: cell-based
Outline: (§1)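 LN229 cells stably carrying a VEGF promoter-luciferase construct, pre-treated 1 h in normoxia with compound at 10 µM final, then 24 h in normoxia or hypoxia; luciferase measured in cell extracts; triplicate means ± SD.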

[7] = molecular target: T1, Hypoxia inducible factors; HIF-1-alpha, HIF-2-alpha; assay: Inhibition of hypoxia-induced HIF1 activation in human LN229 cells expressing VEGF reporter gene assessed as VEGF expression at 10 uM after 24 hrs incubation under hypoxia condition by luciferase reporter assay; type: cell-based; outline: as §1

| SMILES | Activity [1] [%] | residual activity [2] [%] | residual activity [3] [%] | residual activity [4] [%] | other results |
| --- | --- | --- | --- | --- | --- |
| COc1c(CN(c2ccccc2)S(=O)(=O)c2cc(Cl)ccc2Cl)ccc2c1OC(C)(C)C=C2 | 51.5 |  |  |  |  |
| CC1(C)C=Cc2cc(C(O)c3cn(C45CC6CC(CC(C6)C4)C5)nn3)ccc2O1 (configuration not stated) | 101 |  |  |  |  |
| COc1c(CN(Cc2ccccc2)S(=O)(=O)c2ccc([N+](=O)[O-])cc2)ccc2c1OC(C)(C)C=C2 | 62.2 |  |  |  |  |
| COc1ccc(Cl)cc1S(=O)(=O)N(Cc1ccccc1)Cc1ccc2c(c1)C=CC(C)(C)O2 |  | 78 | 50 | 66 |  |
| COc1ccc(Cl)cc1S(=O)(=O)N(Cc1ccc2c(c1)C=CC(C)(C)O2)c1ccccc1 |  | 56 | 28 | 61 |  |
| COc1c(/C=N/O)ccc2c1OC(C)(C)C=C2 | 89.4 |  |  |  |  |
| CC1(C)C=Cc2cc(CN(C3CCCCC3)S(=O)(=O)c3cccc4ccccc34)ccc2O1 |  | 37 | 37 | 68 |  |
| CC1(C)C=Cc2cc(CN(C3CCCCC3)S(=O)(=O)c3ccc(Br)cc3OC(F)(F)F)ccc2O1 |  | 75 | 61 | 79 |  |
| CC1(C)C=Cc2cc(CN(C(=O)c3cccs3)c3ccccc3)ccc2O1 | 79.1 |  |  |  |  |
| CC(=O)N(Cc1ccc2c(c1)C=CC(C)(C)O2)c1ccccc1 | 91.5 |  |  |  |  |
| CC1(C)C=Cc2cc(CN(c3ccccc3)S(=O)(=O)c3ccc([N+](=O)[O-])cc3)ccc2O1 |  | 66 | 50 | 78 |  |
| CCN(CC)C(=O)OCn1cc(C(O)c2ccc3c(c2)C=CC(C)(C)O3)nn1 (configuration not stated) | 97.7 |  |  |  |  |
| CC1(C)C=Cc2cc(C(O)c3cn(CCNc4ccc([N+](=O)[O-])c5nonc45)nn3)ccc2O1 (configuration not stated) | 116 |  |  |  |  |
| COc1ccc(S(=O)(=O)N(Cc2ccc3c(c2)C=CC(C)(C)O3)C2CCCCC2)cc1OC |  | 17 | 4 | 44 |  |
| COc1c(CN(C(=O)c2ccc(Br)cc2)c2ccccc2)ccc2c1OC(C)(C)C=C2 | 63.2 |  |  |  |  |
| COc1c(CN(Cc2ccccc2)S(=O)(=O)c2cc(Cl)ccc2Cl)ccc2c1OC(C)(C)C=C2 | 35 |  |  |  |  |
| CC1(C)C=Cc2cc(CN(Cc3ccccc3)S(=O)(=O)c3ccc(Oc4c(Cl)cccc4[N+](=O)[O-])cc3)ccc2O1 |  | 51 | 27 | 54 |  |

| SMILES | Activity [1] [%] | residual activity [2] [%] | residual activity [3] [%] | residual activity [4] [%] | other results |
| --- | --- | --- | --- | --- | --- |
| CC1(C)C=Cc2cc(CN(c3ccccc3)S(=O)(=O)c3cccc4ccccc34)ccc2O1 |  | 75 | 29 | 55 |  |
| CC1(C)C=Cc2cc(CN(C3CCCCC3)S(=O)(=O)c3ccc([N+](=O)[O-])cc3)ccc2O1 |  | 53 | 33 | 68 |  |
| CC1(C)C=Cc2cc(CN(c3ccccc3)S(=O)(=O)c3ccc(Oc4c(Cl)cccc4[N+](=O)[O-])cc3)ccc2O1 |  | 21 | 27 | 40 |  |
| CC1(C)C=Cc2cc(CN(C(=O)c3ccc(Br)cc3)c3ccccc3)ccc2O1 | 57.6 |  |  |  |  |
| C=Cc1ccc2c(c1)C=CC(C)(C)O2 | 98.2 |  |  |  |  |
| CC(C)CN(Cc1ccc2c(c1)C=CC(C)(C)O2)S(=O)(=O)c1ccc(Br)cc1OC(F)(F)F |  | 57 | 24 | 49 |  |
| CC1(C)C=Cc2cc(CN(c3ccccc3)S(=O)(=O)c3cc(Cl)ccc3Cl)ccc2O1 | 54.2 | 51 | 35 | 62 |  |
| CC1(C)C=Cc2cc(CN(Cc3ccccc3)S(=O)(=O)c3ccc([N+](=O)[O-])cc3)ccc2O1 |  | 35 | 27 | 47 |  |
| CC(C)CN(Cc1ccc2c(c1)C=CC(C)(C)O2)S(=O)(=O)c1ccc(Oc2c(Cl)cccc2[N+](=O)[O-])cc1 |  | 23 | 24 | 34 |  |
| COc1c(CN(c2ccccc2)S(=O)(=O)c2ccc([N+](=O)[O-])cc2)ccc2c1OC(C)(C)C=C2 | 72.4 |  |  |  |  |
| CC1(C)C=Cc2cc(CN(c3ccccc3)S(=O)(=O)c3ccc(Br)cc3OC(F)(F)F)ccc2O1 |  | 56 | 35 | 53 |  |
| COc1cc(OC)cc(S(=O)(=O)N(Cc2ccc3c(c2)C=CC(C)(C)O3)CC(C)C)c1 |  |  |  |  | IC50 [5]: 1.011 µM; inhibition [6]: Active; inhibition [7]: inactive |
| CC1(C)C=Cc2cc(CN(C3CCCCC3)S(=O)(=O)c3cc(Cl)ccc3Cl)ccc2O1 |  | 60 | 24 | 54 |  |
| CC1(C)C=Cc2cc(C(O)c3cn(CCOc4ccc5ccc(=O)oc5c4)nn3)ccc2O1 (configuration not stated) | 117 |  |  |  |  |
| CC1(C)C=Cc2cc(CN(C3CCCCC3)S(=O)(=O)c3ccc(Oc4c(Cl)cccc4[N+](=O)[O-])cc3)ccc2O1 |  | 49 | 49 | 73 |  |
| CC1(C)C=Cc2cc(/C=N/O)ccc2O1 | 91.4 |  |  |  |  |

Now from value to molecule, other results behind:

| Activity [1] [%] | residual activity [2] [%] | residual activity [3] [%] | residual activity [4] [%] | SMILES | other results |
| --- | --- | --- | --- | --- | --- |
| 88.8 |  |  |  | CC1(C)C=Cc2cc(C(O)c3cn(Cc4ccccc4)nn3)ccc2O1 (configuration not stated) |  |
| 67.5 |  |  |  | COc1c(CN(Cc2ccccc2)C(=O)c2cccs2)ccc2c1OC(C)(C)C=C2 |  |
| 90.7 |  |  |  | CC1(C)C=Cc2cc(C(O)c3cn(C(C)(C)C)nn3)ccc2O1 (configuration not stated) |  |
| 64.7 |  |  |  | COc1ccc(S(=O)(=O)N(Cc2ccc3c(c2)C=CC(C)(C)O3)C(C)C)cc1OC |  |
| 93.1 |  |  |  | COc1c(CN(Cc2ccccc2)C(C)=O)ccc2c1OC(C)(C)C=C2 |  |
| 55 |  |  |  | Cc1ccc(S(=O)(=O)N(Cc2ccc3c(c2)C=CC(C)(C)O3)C(C)C)cc1 |  |
| 105 |  |  |  | CCOC(OCC)c1ccc2c(c1OC)OC(C)(C)C=C2 |  |
| 61.8 |  |  |  | COc1c(CN(C(=O)c2cccs2)c2ccccc2)ccc2c1OC(C)(C)C=C2 |  |
| 63.9 |  |  |  | CC(C)N(Cc1ccc2c(c1)C=CC(C)(C)O2)C(=O)c1ccc(Br)cc1 |  |
| 40.4 |  |  |  | COc1c(CN(Cc2ccccc2)S(=O)(=O)c2ccc(C)cc2)ccc2c1OC(C)(C)C=C2 |  |
| 104 |  |  |  | COc1c(C(C)n2ccnc2)ccc2c1C=CC(C)(C)O2 (configuration not stated) |  |
|  | 54 | 20 | 60 | COc1ccc(S(=O)(=O)N(Cc2ccccc2)Cc2ccc3c(c2)C=CC(C)(C)O3)c(OC)c1 |  |
| 135 |  |  |  | COc1c(C(C(C)C)n2ccnc2)ccc2c1C=CC(C)(C)O2 (configuration not stated) |  |
| 55.7 |  |  |  | COc1c(C(C)n2cnc3cc(Cl)ccc32)ccc2c1C=CC(C)(C)O2 (configuration not stated) |  |
| 88.8 |  |  |  | COc1c(C(C(C)C)n2cnc3ncccc32)ccc2c1C=CC(C)(C)O2 (configuration not stated) |  |
| 48.6 |  |  |  | COc1ccc(S(=O)(=O)N(Cc2ccc3c(c2OC)OC(C)(C)C=C3)c2ccccc2)cc1OC |  |
|  | 90 | 73 | 81 | COc1ccc(Cl)cc1S(=O)(=O)N(Cc1ccc2c(c1)C=CC(C)(C)O2)CC(C)C |  |

| Activity [1] [%] | residual activity [2] [%] | residual activity [3] [%] | residual activity [4] [%] | SMILES | other results |
| --- | --- | --- | --- | --- | --- |
| 94.9 |  |  |  | CC(O)c1ccc2c(c1)C=CC(C)(C)O2 (configuration not stated) |  |
|  | 61 | 31 | 76 | COc1ccc(S(=O)(=O)N(Cc2ccc3c(c2)C=CC(C)(C)O3)c2ccccc2)c(OC)c1 |  |
| 88.9 |  |  |  | CC1(C)C=Cc2cc(C(c3ccccc3)n3ccnc3)ccc2O1 (configuration not stated) |  |
| 83.5 |  |  |  | CC1(C)C=Cc2cc(C(c3ccccc3)n3cnc4ncccc43)ccc2O1 (configuration not stated) |  |
| 43.2 |  |  |  | CC(C)N(Cc1ccc2c(c1)C=CC(C)(C)O2)S(=O)(=O)c1ccc([N+](=O)[O-])cc1 |  |
| 68.5 |  |  |  | COc1ccc(S(=O)(=O)N(Cc2ccccc2)Cc2ccc3c(c2OC)OC(C)(C)C=C3)cc1OC |  |
| 58.4 |  |  |  | COc1c(CN(c2ccccc2)S(=O)(=O)c2ccc(C)cc2)ccc2c1OC(C)(C)C=C2 |  |
| 46.2 |  |  |  | CC(C)N(Cc1ccc2c(c1)C=CC(C)(C)O2)C(=O)c1cccs1 |  |
| 108 |  |  |  | COc1c(CN(C(C)=O)c2ccccc2)ccc2c1OC(C)(C)C=C2 |  |
| 41.9 |  |  |  | CC(C)N(Cc1ccc2c(c1)C=CC(C)(C)O2)S(=O)(=O)c1cc(Cl)ccc1Cl |  |
| 76.9 |  |  |  | CC(c1ccc2c(c1)C=CC(C)(C)O2)n1cnc2ncccc21 (configuration not stated) |  |
| 106 |  |  |  | CC1(C)C=Cc2cc(C(O)n3cc(-c4ccccc4)nn3)ccc2O1 (configuration not stated) |  |
| 95.7 |  |  |  | COc1c(C(C)n2cnc3ncccc32)ccc2c1C=CC(C)(C)O2 (configuration not stated) |  |
| 105 |  |  |  | CC(=O)N(Cc1ccc2c(c1)C=CC(C)(C)O2)C(C)C |  |
| 87.9 |  |  |  | CC1(C)C=Cc2cc(C(c3ccccc3)n3cnc4cc(Cl)ccc43)ccc2O1 (configuration not stated) |  |
|  | 26 | 15 | 54 | COc1ccc(S(=O)(=O)N(Cc2ccccc2)Cc2ccc3c(c2)C=CC(C)(C)O3)cc1OC |  |
| 86.6 |  |  |  | CC(c1ccc2c(c1)C=CC(C)(C)O2)n1ccnc1 (configuration not stated) |  |
